Some results are limits rather than exact numbers.

For orientation: MIC means the lowest concentration that inhibits growth of the organism. A low value points to greater potency.

One data set concerns Escherichia coli. Put plainly: Antimicrobial activity against Escherichia coli D21 after 18 to 20 hrs by micro-broth dilution method. In kind it is functional. The method, boiled down:
(§1)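 Microbroth dilution per NCCLS (2001): midlog-phase bacteria at 2 × 10^6 CFU/mL in Mueller-Hinton medium mixed 1:1 with MH broth containing peptide in serial 2-fold dilutions (20% ethanol), range 0.75-24 µM. Incubated 18–20 h at 37 °C; growth read as absorbance at 600 nm. MIC taken as the lowest peptide concentration giving 100% growth inhibition.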

The next data set deals with Priestia megaterium. Briefly: Antimicrobial activity against Bacillus megaterium Bm11 after 18 to 20 hrs by micro-broth dilution method. In kind it is functional. The method, boiled down:
as §1
On the technique in general: Broth dilution looks for growth in wells or tubes with falling amounts of substance.

Data set [1] relates to Yersinia pseudotuberculosis. Put plainly: Antimicrobial activity against Yersinia pseudotuberculosis YP3 after 18 to 20 hrs by micro-broth dilution method. It counts as functional. The method, boiled down:
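Microbroth dilution per NCCLS (2001). Mid-log bacteria at 2 × 10^6 CFU/mL in Mueller-Hinton broth are mixed 1:1 with MH broth holding serial 2-fold peptide dilutions in 20% ethanol, range 0.75-24 µM. Plates are incubated 18–20 h at 37 °C and growth is read as A600. MIC is the lowest concentration giving 100% growth inhibition.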

For another data set, the system named is Streptococcus pyogenes. Briefly: Antimicrobial activity against Streptococcus pyrogenes ATCC 21547 after 18 to 20 hrs by micro-broth dilution method. In kind it is functional. The method, boiled down:
as §1

A further data set concerns Staphylococcus capitis. Put plainly: Antimicrobial activity against Staphylococcus capitis after 18 to 20 hrs by micro-broth dilution method. In kind it is functional. The method, boiled down: as §1
Data set [2] concerns Staphylococcus aureus. Briefly: Antimicrobial activity against Staphylococcus aureus Cowan 1 after 18 to 20 hrs by micro-broth dilution method. It counts as functional. The method, boiled down:
as §1

Data set [3] is described as follows: Toxicity assessed as hemolytic activity in human erythrocytes at 12 uM after 30 mins. In kind it is cell-based, Erythrocyte. Conditions: read-out: Activity. The method, boiled down:
(§2)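 Human erythrocyte suspension in 0.9% (w/v) NaCl incubated 30 min at 37 °C with gentle mixing alongside serial 2-fold peptide dilutions (peptide dissolved in 20% ethanol). After centrifugation, supernatant absorbance read at 415 nm. Complete lysis reference obtained by suspending erythrocytes in distilled water.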

Data set [4] in a line: Toxicity assessed as hemolytic activity in human erythrocytes at 24 uM after 30 mins. In kind it is cell-based, Erythrocyte. The following applies: read-out: Activity. The method, boiled down: as §2
Data set [5] is described as follows: Toxicity assessed as hemolytic activity in human erythrocytes at 6 uM after 30 mins. It counts as cell-based, Erythrocyte. The following applies: read-out: Activity. The method, boiled down:
as §2

In another data set the test system is Saccharomyces cerevisiae. Put plainly: Antimicrobial activity against Saccharomyces cerevisiae after 18 to 20 hrs by micro-broth dilution method. It counts as functional. The method, boiled down: (§3)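 Yeasts tested by NCCLS (2001) microbroth dilution in Winge medium: cells mixed 1:1 with medium containing peptide in serial 2-fold dilutions (20% ethanol), range 0.75-24 µM. Incubated 18–20 h at 30 °C; absorbance read at 600 nm. MIC defined as the peptide concentration giving 100% growth inhibition.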

Data set [6] has as its system Staphylococcus aureus. Put plainly: Antimicrobial activity against Staphylococcus aureus ATCC 25923 after 18 to 20 hrs by micro-broth dilution method. In kind it is functional. The method, boiled down: as §1
For the next data set, the system named is Saccharomyces. Briefly: Antimicrobial activity against Saccharomyces pombe after 18 to 20 hrs by micro-broth dilution method. It counts as functional. A digest of the protocol: as §3
The nature of data set [7]: Antimicrobial activity against […] faecalis ATCC 29212 after 18 to 20 hrs by microbroth dilution method. In kind it is functional. A digest of the protocol: as §1
A further data set deals with Pseudomonas syringae. Briefly: Antimicrobial activity against Pseudomonas syringae pv tabaci after 18 to 20 hrs by micro-broth dilution method. It counts as functional. The method, boiled down: as §1
The test system of data set [8] is Staphylococcus epidermidis. Put plainly: Antimicrobial activity against Staphylococcus epidermidis ATCC 12228 after 18 to 20 hrs by micro-broth dilution method. In kind it is functional. The method, boiled down: as §1
A further data set has as its system Pseudomonas aeruginosa. Briefly: Antimicrobial activity against Pseudomonas aeruginosa ATCC 15692 after 18 to 20 hrs by microbroth dilution method. In kind it is functional. The method, boiled down:
as §1

The next data set deals with Candida albicans. Briefly: Antimicrobial activity against Candida albicans ATCC 10231 after 18 to 20 hrs by micro-broth dilution method. In kind it is functional. A digest of the protocol: as §3
A short description of data set [9]: Toxicity assessed as hemolytic activity in human erythrocytes at 3 uM after 30 mins. In kind it is cell-based, Erythrocyte. The following applies: read-out: Activity. The method, boiled down: as §2

Take “H-FLQLIGRVLSGIL-NH2 [GLN-TA, TEMPORIN A]”: the MIC against Escherichia coli was greater than 24 µM; in the data set with Priestia megaterium, 0.75 µM; in data set [1], 6 µM; against Streptococcus pyogenes it was 6 µM; in the data set on Staphylococcus capitis, 1.5 µM; with Staphylococcus aureus [2], 1.5 µM. For the same substance, the MIC against Saccharomyces cerevisiae was 6 µM; in the data set on Staphylococcus aureus [6], 1.5 µM; in the data set with Saccharomyces, 3 µM; in data set [7] it was 6 µM; against Pseudomonas syringae it was greater than 24 µM; in data set [8], 1.5 µM. Further, the figures for the MIC with Pseudomonas aeruginosa and in the data set with Candida albicans were greater than 24 µM and 6 µM, respectively. In addition, the hemolysis at 0.5 h, 12 µM in [3] came to 70%. In addition, the hemolysis at 0.5 h, 24 µM in [4] stood at 92%. In data set [5], the hemolysis at 0.5 h, 6 µM was determined as 18%. In addition, the hemolysis at 0.5 h, 3 µM in data set [9] stood at 9%.
Regarding H-FLPLIGRVLSGIL-NH2 [TEMPORIN A], the MIC against Escherichia coli was greater than 24 µM; in the data set on Priestia megaterium it was 1.5 µM; in data set [1], 12 µM; against Streptococcus pyogenes it was 12 µM; in the data set with Staphylococcus capitis, 1.5 µM; in the data set with Staphylococcus aureus [2], 1.5 µM. In addition, the MIC against Saccharomyces cerevisiae is 6 µM; in the data set with Staphylococcus aureus [6], 3 µM; against Saccharomyces, 3 µM; in data set [7] it was 12 µM; in the data set with Pseudomonas syringae, greater than 24 µM; in data set [8], 3 µM. Further, the MIC with Pseudomonas aeruginosa was greater than 24 µM; in the data set on Candida albicans, 12 µM. Also, the hemolysis at 0.5 h, 12 µM in [3] was 6%. In addition, the hemolysis at 0.5 h, 24 µM in [4] is 28%. The hemolysis at 0.5 h, 6 µM in [5] stood at 4.5%. In data set [9], the hemolysis at 0.5 h, 3 µM came to 3%.
Take H-FVQWFSKFLGRIL-NH2 [TEMPORIN L]: the MIC was 12 µM in the data set with Escherichia coli; 1.5 µM against Priestia megaterium; 3 µM in data set [1]; 6 µM with Streptococcus pyogenes; 1.5 µM against Staphylococcus capitis; 3 µM in the data set on Staphylococcus aureus [2]. Moreover, the MIC amounted to 6 µM against Saccharomyces cerevisiae; 3 µM against Staphylococcus aureus [6]; 6 µM with Saccharomyces; 6 µM in data set [7]; 6 µM against Pseudomonas syringae; 3 µM in data set [8]. The MIC came out at 24 µM in the data set on Pseudomonas aeruginosa and 12 µM in the data set with Candida albicans. In addition, the hemolysis at 0.5 h, 12 µM in [3] stood at 92%. Further, in [4], the hemolysis at 0.5 h, 24 µM turned out to be 94%. Also, the hemolysis at 0.5 h, 6 µM in data set [5] was 48%. Besides, the hemolysis at 0.5 h, 3 µM in data set [9] was found to be 13%.
Turning to H-FVPWFSKFLGRIL-NH2, the MIC in the data set on Escherichia coli stood at 12 µM; against Priestia megaterium, 1.5 µM; in [1], 3 µM; against Streptococcus pyogenes, 6 µM; against Staphylococcus capitis it was 1.5 µM; in the data set with Staphylococcus aureus [2] it was 1.5 µM. The MIC in the data set with Saccharomyces cerevisiae amounted to 6 µM; against Staphylococcus aureus [6], 3 µM; in the data set with Saccharomyces, 3 µM; in data set [7], 6 µM; in the data set on Pseudomonas syringae, 6 µM; in [8], 1.5 µM. The MIC stood at 24 µM in the data set on Pseudomonas aeruginosa and 6 µM against Candida albicans. Besides, in [3], the hemolysis at 0.5 h, 12 µM is 42%. Moreover, the hemolysis at 0.5 h, 24 µM in data set [4] was 92%. In data set [5], the hemolysis at 0.5 h, 6 µM came out at 10%. The hemolysis at 0.5 h, 3 µM in data set [9] was found to be 6%.
